Measurements as given in ChEMBL document CHEMBL1132620, “Piperazine imidazo[1,5-a]quinoxaline ureas as high-affinity GABAA ligands of dual functionality” (J Med Chem, 1999).
The source made the active and inactive calls. No cut-off for these calls is given here.

How the values were obtained:
[1] = molecular target: GABA-A receptor; anion channel; test: (§1) Displacement of [3H]flunitrazepam from GABA-A benzodiazepine receptor of rat cortical membranes; type: cell membranes, Membrane
How it was run: (§2)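 Rat membranes incubated 60 min at 4 °C with [3H]flunitrazepam, 50 µg membrane protein and graded test drug in 200 µL containing NaCl, 10 mM Hepes/Tris pH 7.4 and 1 mM MgCl2; bound ligand separated by rapid filtration on GF/B; mean affinity, SE ≤10% of mean.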

[2] = molecular target: T1, GABA-A receptor; anion channel (Rattus norvegicus) (UniProt O09028+P15431+P18506+P18508+P19969+P20236+P23574+P23576+P28471+P28473+P30191+P62813+P63079+P63138+Q91ZM7+Q9ES14); test: Shift in [35S]TBPS binding to GABA-A Benzodiazepine receptor of rat brain membrane
[3] = molecular target: GABA A receptor alpha-3/beta-2/gamma-2 (Homo sapiens) (UniProt P47870+P18507+P34903); test: In vitro GABA-mediated chloride current in A293 cells expressing GABA-A benzodiazepine receptor alpha-3-beta-2-gamma-2 subunits at 5 uM; type: functional, cell-based; details: HEK293
Rattus norvegicus = test: In vivo efficacy evaluated for ability to antagonize metrazole induced clonic convulsions in rat after ip injection; type: functional
[4] = molecular target: T2, GABA-A receptor; alpha-1/beta-2/gamma-2 (Homo sapiens) (UniProt P14867+P47870+P18507); test: (§3) In vitro GABA-mediated chloride current in A293 cells expressing GABA-A benzodiazepine receptor alpha-1-beta-2-gamma-2 subunits at 5 uM; type: functional, cell-based; details: HEK293
Mus musculus [5] = organism: Mus musculus; test: Ability to antagonize the muscle relaxation effect in mice caused by a benzodiazepine full agonist, triazolam.; type: functional
How it was run: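 Muscle relaxation induced by triazolam; test compound and triazolam given separately, traction scored 30 min after dosing; ED50 for blocking the relaxant effect.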

Mus musculus [6] = test: In vivo efficacy is evaluated by percent control of cerebellar GMP levels in (drug+stress) treated mice/mice under stress; type: functional; parameters: concentration or dose not given beside the values
How it was run: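 Male CF-1 mice given drug orally in vehicle 122 before electric footshock stress, controls given vehicle (1 mL/100 g); killed 30 min after treatment; cerebellum homogenized in 1% perchloric acid, iced 30 min, boiled 5 min, spun 17000g 20 min; supernatant cGMP by radioimmunoassay, expressed as % of stress control.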

[7] = molecular target: T1, GABA-A receptor; anion channel (Rattus norvegicus); test: as §1; type: cell membranes; parameters: concentration or dose not given beside the values; details: Membrane, concentration not given here; how it was run: as §2
[8] = molecular target: T2, GABA-A receptor; alpha-1/beta-2/gamma-2 (Homo sapiens); test: as §3; type: functional, cell-based; details: HEK293; remark: listed apart in the source
Mus musculus [9] = test: In vivo acute electroshock physical dependence activity in mice; Active; type: functional, organism-based
[10] = molecular target: T1, GABA-A receptor; anion channel (Rattus norvegicus); test: Inhibition of [35S]TBPS binding to GABA-A Benzodiazepine receptor of rat brain membranes; type: cell membranes; details: Membrane
Mus musculus [11] = test: In vivo acute electroshock physical dependence activity in mice; Not active.; type: functional, organism-based

SMILES	Ki [1] [nM]	Shift [2]	Change in Cl- current [3]	ED50 (Rattus norvegicus) [mg/kg]	Change in Cl- current [4]	ED50 (Mus musculus [5]) [mg/kg]	Control (Mus musculus [6]) [%]	inhibition [7] [%]	Change in Cl- current [8]	Acute electroshock activity (Mus musculus [9])	Shift [10]	Acute electroshock activity (Mus musculus [11])
CN1CCN(C(=O)N2Cc3c(C(=O)OC(C)(C)C)ncn3-c3ccc(Cl)cc32)CC1	10.9	0.57	0.44	7.4	0.98	11	94	29	–	–	–	–
C[C@H]1NCCN(C(=O)N2Cc3c(C(=O)OC(C)(C)C)ncn3-c3ccc(Cl)cc32)[C@H]1C	2.34	0.27	–	0.7	0	> 30	70	78	0.7	Active	–	–
CN(C)C(=O)N1Cc2c(C(=O)OC(C)(C)C)ncn2-c2ccc(Cl)cc21	5.56	–	–	10.5	0.35	–	–	–	–	–	0.51	–
CC1(C)CN(C(=O)N2Cc3c(C(=O)OC(C)(C)C)ncn3-c3ccc(Cl)cc32)CC(C)(C)N1	3.2	0.77	–	3.7	1.14	> 30	40	47	–	Active	–	–
CC(C)(C)OC(=O)c1ncn2c1CN(C(=O)N1CCOCC1)c1ccccc1-2	2.47	–	–	> 50	0.14	–	–	–	–	–	0	–
Cc1ccc2c(c1)N(C(=O)N1C[C@@H](C)N[C@@H](C)C1)Cc1c(C(=O)OC(C)(C)C)ncn1-2	4.66	0.38	0.1	–	0.3	> 30	73	55	0.84	Active	–	–
C[C@@H]1CN(C(=O)N2c3cc(Cl)ccc3-n3cnc(C(=O)OC(C)(C)C)c3C2(C)C)C[C@H](C)N1C	39.7	1.43	0.68	0.6	2.6	> 30	38	84	–	Active	–	–
C[C@@H]1CN(C(=O)N2Cc3c(C(=O)OC(C)(C)C)ncn3-c3ccc(C(F)(F)F)cc32)C[C@H](C)N1C	31.4	0.26	–	6.2	0.81	21.8	–	17	–	Active	–	–
CC(C)(C)OC(=O)c1ncn2c1CN(C(=O)N1CCN(C3CC3)CC1)c1cc(Cl)ccc1-2	5.39	0.76	–	12.5	0.75	> 30	–	24	0.42	–	–	inactive
CC1(C)CN(C(=O)N2Cc3c(C(=O)OC(C)(C)C)ncn3-c3ccc(Cl)cc32)CCN1	3.03	-0.01	–	> 50	0	> 30	–	13	0.33	–	–	inactive
Cc1ccc2c(c1)N(C(=O)N1C[C@H](C)N[C@@H](C)C1)Cc1c(C(=O)OC(C)(C)C)ncn1-2	25.6	0.77	–	7.4	1.3	> 30	79	17	1.3	Active	–	–
CC(C)(C)OC(=O)c1ncn2c1CN(C(=O)N1CCN(c3ccccn3)CC1)c1cc(Cl)ccc1-2	15.1	0.32	–	> 50	0.83	> 30	–	3.4	0.35	Active	–	–
C[C@@H]1CN(C(=O)N2c3cc(Cl)ccc3-n3cnc(C(=O)OC(C)(C)C)c3C2(C)C)C[C@H](C)N1	19.9	1.23	1.08	0.4	0.96	–	30	94	–	Active	–	–
CCCC(=O)O.CCN1[C@H](C)CN(C(=O)N2Cc3c(C(=O)OC(C)(C)C)ncn3-c3ccc(Cl)cc32)C[C@@H]1C	10.5	0.15	–	3.7	0.5	> 30	88	84	0.94	–	–	inactive
CC(C)(C)OC(=O)c1ncn2c1CN(C(=O)N1CCN(CC(F)(F)F)CC1)c1cc(Cl)ccc1-2	10.9	0.81	–	> 50	1	> 30	–	10	0.8	–	–	inactive
C[C@H]1CN(C(=O)N2Cc3c(C(=O)OC(C)(C)C)ncn3-c3ccc(Cl)cc32)CCN1	6.71	0.12	–	1.2	0.1	> 30	56	74	0.8	Active	–	–
CN(C)C(=O)N1Cc2c(-c3noc(C4CC4)n3)ncn2-c2ccccc21 [PNU-91571]	–	–	–	21	0.68	1	61	–	–	–	0.69	inactive
CC1CN(C(=O)N2Cc3c(C(=O)OC(C)(C)C)ncn3-c3ccc(Cl)cc32)CCN1 (stereo not drawn)	4.48	0.18	–	8.8	0.17	> 30	–	68	0.5	Active	–	–
C[C@@H]1CN(C(=O)N2Cc3c(C(=O)OC(C)(C)C)ncn3-c3cccc(Cl)c32)C[C@H](C)N1C	56.3	0.22	–	> 50	0.71	> 30	102	49	–	–	–	inactive
Cc1ccc2c(c1)N(C(=O)N1C[C@@H](C)N(C)[C@@H](C)C1)Cc1c(C(=O)OC(C)(C)C)ncn1-2	9.5	0.11	0.56	1.6	1.37	> 30	57	64	–	Active	–	–
Cc1ccc2c(c1)N(C(=O)N1CCN[C@@H](C)C1)Cc1c(C(=O)OC(C)(C)C)ncn1-2	17.9	0.59	–	25	0.4	> 30	55	32	1.1	Active	–	–
C[C@H]1CN(C(=O)N2Cc3c(C(=O)OC(C)(C)C)ncn3-c3ccc(C(F)(F)F)cc32)CCN1	42.8	0.54	–	25	0.7	> 30	82	21	0.8	–	–	inactive
CC(=O)N1[C@H](C)CN(C(=O)N2Cc3c(C(=O)OC(C)(C)C)ncn3-c3ccc(Cl)cc32)C[C@@H]1C	4.66	0.94	–	14.8	0.79	> 30	–	22	–	Active	–	–
CC1CN(C)CC(C)N1C(=O)N1Cc2c(C(=O)OC(C)(C)C)ncn2-c2ccc(Cl)cc21 (stereo not drawn)	90.2	1.02	0.69	6.2	1.71	> 30	100	32	–	–	–	inactive
CN1CCN(C(=O)N2Cc3c(C(=O)OC(C)(C)C)ncn3-c3ccc(Cl)cc32)CC1(C)C	4.35	0.21	–	35.3	0.5	> 30	–	11	1.1	–	–	inactive
C[C@H]1CN(C(=O)N2Cc3c(C(=O)OC(C)(C)C)ncn3-c3ccc(C(F)(F)F)cc32)C[C@H](C)N1	277	0.41	–	39.7	1	> 30	–	–	0.5	Active	–	–
C[C@@H]1CN(C(=O)N2Cc3c(C(=O)OC(C)(C)C)ncn3-c3ccc(Cl)cc32)C[C@H](C)N1CC(F)(F)F	37.8	0.67	–	42	0	> 30	–	19	0.5	–	–	inactive
